These results are taken from ChEMBL document CHEMBL4190328, “Design, Synthesis, and Biological Evaluation of Tetrahydroisoquinoline-Based Histone Deacetylase 8 Selective Inhibitors” (ACS Med Chem Lett, 2017).

pEC50, pIC50: −log10 of the molar value. Calls of active or inactive are those of the source. The calls are words filed in the database; no cut-off is given here.

Test [1] relates to SH-SY5Y. Kind of test: Cytotoxicity against human SH-SY5Y cells expressing TP53 after 48 hrs by CellTiter96 AQueous one solution cell proliferation assay. Type of test: functional, cell-based. The procedure, abridged:
(§1)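 Neuroblastoma cells were exposed to compound for 48 h and viability was read by MTS assay. Values are mean ± standard deviation of at least three independent experiments.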

Test [2] has as its system SH-SY5Y. Nature of the test: Inhibition of class 2 HDAC in human SH-SY5Y cells assessed as increase in acetylation of alpha-tubulin at 0.1 to 10 uM after 24 hrs by Western blot analysis. Type of test: cell-based. In outline:
(§2)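 SH-SY5Y cells were treated with the stated concentrations for 24 h. Lysates were analysed by Western blot for acetylated histone H3 and acetylated α-tubulin.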
(In general: In western blotting, separated proteins are transferred to a membrane and probed.)

Test [3] deals with Histone deacetylase 3/Nuclear receptor corepressor 2 (HDAC3/NCoR2) (Homo sapiens, UniProt O15379). Kind of test: Inhibition of recombinant human full-length C-terminal His-tagged HDAC3 (395 to 489 residues)/human NCOR2 expressed in baculovirus infected Sf9 insect cells using Boc-L-Lys(Ac)-AMC as substrate pretreated for 5 mins followed by substrate addition measured after 35 mins by fluorescence assay.
Histone deacetylase 3/Nuclear receptor corepressor 2 (HDAC3/NCoR2), sequence (O15379 whole entry, the tested form may be a part): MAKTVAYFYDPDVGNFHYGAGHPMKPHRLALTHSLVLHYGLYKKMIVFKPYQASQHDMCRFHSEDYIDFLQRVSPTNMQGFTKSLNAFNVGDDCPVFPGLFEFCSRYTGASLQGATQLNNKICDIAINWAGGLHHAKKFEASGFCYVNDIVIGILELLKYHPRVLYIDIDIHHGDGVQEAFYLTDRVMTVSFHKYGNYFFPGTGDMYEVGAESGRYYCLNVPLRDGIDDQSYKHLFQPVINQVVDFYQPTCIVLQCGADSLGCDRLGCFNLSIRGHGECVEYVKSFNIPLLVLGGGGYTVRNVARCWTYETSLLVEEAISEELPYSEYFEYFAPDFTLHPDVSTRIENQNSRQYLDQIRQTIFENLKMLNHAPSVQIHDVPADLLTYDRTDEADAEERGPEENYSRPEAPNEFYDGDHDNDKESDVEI
Histone deacetylase 3/Nuclear receptor corepressor 2 (HDAC3/NCoR2), sequence (Q9Y618 whole entry, further chain, the tested form may be a part): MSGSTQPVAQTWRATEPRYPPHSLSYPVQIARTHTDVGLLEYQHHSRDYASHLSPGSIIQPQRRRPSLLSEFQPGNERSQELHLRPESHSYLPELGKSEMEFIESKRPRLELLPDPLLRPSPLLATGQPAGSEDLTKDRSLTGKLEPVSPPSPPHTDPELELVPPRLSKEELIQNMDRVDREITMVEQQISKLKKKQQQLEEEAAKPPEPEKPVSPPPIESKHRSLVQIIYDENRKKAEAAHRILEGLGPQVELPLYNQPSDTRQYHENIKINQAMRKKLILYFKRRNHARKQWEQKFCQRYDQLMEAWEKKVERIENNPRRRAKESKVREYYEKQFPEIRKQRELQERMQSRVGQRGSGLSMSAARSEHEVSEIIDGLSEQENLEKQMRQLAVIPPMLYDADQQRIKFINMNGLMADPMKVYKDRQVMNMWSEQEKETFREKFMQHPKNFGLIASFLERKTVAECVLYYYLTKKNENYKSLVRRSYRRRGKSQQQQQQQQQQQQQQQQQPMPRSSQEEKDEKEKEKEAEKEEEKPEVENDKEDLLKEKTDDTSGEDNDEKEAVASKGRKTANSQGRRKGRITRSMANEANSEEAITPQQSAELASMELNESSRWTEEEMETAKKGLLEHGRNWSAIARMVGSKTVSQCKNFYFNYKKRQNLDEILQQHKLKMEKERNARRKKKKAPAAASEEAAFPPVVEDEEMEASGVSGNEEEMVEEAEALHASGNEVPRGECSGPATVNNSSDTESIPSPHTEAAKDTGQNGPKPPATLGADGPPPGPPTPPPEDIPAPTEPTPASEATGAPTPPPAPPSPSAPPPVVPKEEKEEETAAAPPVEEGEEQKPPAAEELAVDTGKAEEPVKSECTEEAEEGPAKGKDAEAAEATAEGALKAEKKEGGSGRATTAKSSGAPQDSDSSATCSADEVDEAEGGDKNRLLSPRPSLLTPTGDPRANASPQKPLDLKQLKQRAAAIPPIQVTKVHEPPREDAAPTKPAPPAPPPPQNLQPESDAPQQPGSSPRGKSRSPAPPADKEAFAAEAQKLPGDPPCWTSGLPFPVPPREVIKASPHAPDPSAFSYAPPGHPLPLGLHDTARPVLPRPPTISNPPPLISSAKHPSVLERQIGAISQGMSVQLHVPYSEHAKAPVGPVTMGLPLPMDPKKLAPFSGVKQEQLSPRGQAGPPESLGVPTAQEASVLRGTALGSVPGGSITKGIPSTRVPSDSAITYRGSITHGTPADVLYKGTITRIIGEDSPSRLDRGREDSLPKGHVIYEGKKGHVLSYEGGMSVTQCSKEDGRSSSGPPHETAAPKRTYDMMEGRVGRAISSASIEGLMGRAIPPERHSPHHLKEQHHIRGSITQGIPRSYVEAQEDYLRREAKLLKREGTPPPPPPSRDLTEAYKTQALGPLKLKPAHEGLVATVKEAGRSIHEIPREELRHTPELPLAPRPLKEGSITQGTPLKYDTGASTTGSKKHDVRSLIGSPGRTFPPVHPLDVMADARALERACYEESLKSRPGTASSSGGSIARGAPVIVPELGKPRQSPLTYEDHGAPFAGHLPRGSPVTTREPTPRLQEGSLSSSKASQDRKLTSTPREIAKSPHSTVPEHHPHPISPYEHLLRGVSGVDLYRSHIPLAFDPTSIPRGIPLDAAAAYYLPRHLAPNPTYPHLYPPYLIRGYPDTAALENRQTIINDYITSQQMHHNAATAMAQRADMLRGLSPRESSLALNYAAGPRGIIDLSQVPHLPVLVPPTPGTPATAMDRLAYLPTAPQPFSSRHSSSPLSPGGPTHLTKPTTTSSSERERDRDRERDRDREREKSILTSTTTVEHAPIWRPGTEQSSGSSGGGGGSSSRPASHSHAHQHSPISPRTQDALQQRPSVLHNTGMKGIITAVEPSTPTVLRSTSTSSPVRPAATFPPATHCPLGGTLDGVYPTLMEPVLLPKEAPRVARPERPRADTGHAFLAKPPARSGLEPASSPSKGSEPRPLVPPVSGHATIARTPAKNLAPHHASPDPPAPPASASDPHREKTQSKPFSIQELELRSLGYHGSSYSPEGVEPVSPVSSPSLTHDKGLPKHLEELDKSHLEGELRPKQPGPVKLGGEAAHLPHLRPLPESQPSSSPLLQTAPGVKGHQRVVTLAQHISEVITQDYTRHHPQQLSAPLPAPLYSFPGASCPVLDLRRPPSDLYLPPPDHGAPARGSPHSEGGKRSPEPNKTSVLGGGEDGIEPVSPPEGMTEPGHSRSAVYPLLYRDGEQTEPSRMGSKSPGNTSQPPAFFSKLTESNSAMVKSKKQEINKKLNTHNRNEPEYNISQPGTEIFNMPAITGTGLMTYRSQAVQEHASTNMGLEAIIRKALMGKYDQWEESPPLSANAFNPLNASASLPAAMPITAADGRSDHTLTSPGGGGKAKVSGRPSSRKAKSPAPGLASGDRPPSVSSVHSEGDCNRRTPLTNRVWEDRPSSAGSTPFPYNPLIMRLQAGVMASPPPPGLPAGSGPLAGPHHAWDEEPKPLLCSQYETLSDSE

A further test has as its system IMR-5. Nature of the test: Cytotoxicity against human IMR5 cells expressing TP53 after 48 hrs by CellTiter96 AQueous one solution cell proliferation assay. To be noted: IMR-5, 48 h. Type of test: functional, cell-based. The procedure, abridged: as §1
A further test has as its target Histone deacetylase 1 (Homo sapiens, UniProt Q13547). Kind of test: Inhibition of recombinant full-length human C-terminal FLAG-His-tagged HDAC1 expressed in baculovirus infected Sf9 insect cells using Boc-L-Lys(Ac)-AMC as substrate preincubated for 5 mins followed by substrate addition measured after 35 mins by fluorescence assay.
Test [4] deals with T1, Protein deacetylase HDAC6 (Homo sapiens) (UniProt Q9UBN7).
T1 sequence (whole entry): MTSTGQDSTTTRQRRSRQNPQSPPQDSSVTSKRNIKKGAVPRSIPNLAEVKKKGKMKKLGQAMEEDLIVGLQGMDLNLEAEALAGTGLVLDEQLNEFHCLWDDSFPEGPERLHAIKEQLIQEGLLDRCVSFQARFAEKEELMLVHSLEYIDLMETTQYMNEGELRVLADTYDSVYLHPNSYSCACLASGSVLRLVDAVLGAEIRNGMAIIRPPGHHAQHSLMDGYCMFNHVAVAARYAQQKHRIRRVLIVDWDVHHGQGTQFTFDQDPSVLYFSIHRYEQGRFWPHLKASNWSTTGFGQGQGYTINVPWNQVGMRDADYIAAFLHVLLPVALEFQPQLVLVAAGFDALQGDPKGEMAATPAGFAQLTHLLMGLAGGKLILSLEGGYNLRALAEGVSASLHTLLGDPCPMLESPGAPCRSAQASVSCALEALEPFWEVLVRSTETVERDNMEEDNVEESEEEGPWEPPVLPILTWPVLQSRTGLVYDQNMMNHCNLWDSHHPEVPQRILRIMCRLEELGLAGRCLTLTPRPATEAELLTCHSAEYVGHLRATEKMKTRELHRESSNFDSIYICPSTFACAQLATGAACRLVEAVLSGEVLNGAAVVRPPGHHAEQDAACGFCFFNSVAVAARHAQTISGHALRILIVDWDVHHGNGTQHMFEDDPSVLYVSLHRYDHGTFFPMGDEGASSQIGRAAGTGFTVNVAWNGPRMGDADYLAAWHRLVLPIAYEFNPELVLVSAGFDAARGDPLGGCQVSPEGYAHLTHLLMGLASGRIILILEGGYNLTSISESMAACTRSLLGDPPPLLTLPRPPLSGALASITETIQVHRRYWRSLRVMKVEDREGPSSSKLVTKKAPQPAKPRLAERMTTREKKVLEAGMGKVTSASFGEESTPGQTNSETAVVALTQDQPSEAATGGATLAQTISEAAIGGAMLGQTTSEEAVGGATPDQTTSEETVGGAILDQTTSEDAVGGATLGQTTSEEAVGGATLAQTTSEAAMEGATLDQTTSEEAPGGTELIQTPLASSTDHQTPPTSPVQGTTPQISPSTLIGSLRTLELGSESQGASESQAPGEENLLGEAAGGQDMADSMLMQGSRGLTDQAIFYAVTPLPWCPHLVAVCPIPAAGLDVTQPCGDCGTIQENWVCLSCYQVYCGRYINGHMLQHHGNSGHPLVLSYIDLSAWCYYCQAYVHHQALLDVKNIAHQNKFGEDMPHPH
Nature of the test: Inhibition of recombinant human HDAC6 at 10 uM using fluorogenic HDAC substrate 3 by fluorescence assay relative to control. The procedure, abridged: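 HDAC6 activity was measured with test compound at 10 μM and reported as percent inhibition. Values are mean ± standard deviation of at least two independent experiments, rounded to two significant figures.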

Another test is filed under the species Homo sapiens. Nature of the test: Selectivity ratio of IC50 for recombinant full-length human C-terminal FLAG-His-tagged HDAC1 expressed in baculovirus infected Sf9 insect cells to IC50 for recombinant HDAC8 (unknown origin) expressed in Escherichia coli.
The subject of test [5] is SH-SY5Y. Kind of test: Inhibition of class 1 HDAC in human SH-SY5Y cells assessed as increase in acetylation of histone H3 at 0.1 to 10 uM after 24 hrs by Western blot analysis. Format: cell-based. In outline: as §2
The next test has as its target Histone deacetylase 2 (Homo sapiens, UniProt Q92769). Kind of test: Inhibition of recombinant human full-length C-terminal His-tagged HDAC2 expressed in baculovirus infected Sf9 insect cells using Boc-L-Lys(Ac)-AMC as substrate preincubated for 5 mins followed by substrate addition measured after 35 mins by fluorescence assay.
The target of the next test is T2, Histone deacetylase 8 (Homo sapiens, UniProt Q9BY41).
T2 sequence (Q9BY41 whole entry): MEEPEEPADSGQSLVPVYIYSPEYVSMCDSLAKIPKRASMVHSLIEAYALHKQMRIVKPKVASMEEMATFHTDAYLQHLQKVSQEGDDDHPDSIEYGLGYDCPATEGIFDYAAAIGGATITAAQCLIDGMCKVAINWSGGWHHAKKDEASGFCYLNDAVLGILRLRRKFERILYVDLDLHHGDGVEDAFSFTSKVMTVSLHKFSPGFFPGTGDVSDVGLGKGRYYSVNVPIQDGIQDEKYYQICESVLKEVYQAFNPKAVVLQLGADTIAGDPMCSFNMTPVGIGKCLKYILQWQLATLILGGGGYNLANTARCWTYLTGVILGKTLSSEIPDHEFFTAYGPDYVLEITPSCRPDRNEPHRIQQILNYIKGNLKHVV
Kind of test: Inhibition of recombinant HDAC8 (unknown origin) expressed in Escherichia coli using fluor de Lys(R) as substrate pretreated for 5 mins followed by substrate addition measured after 35 mins by fluorescence assay.

Histone deacetylase 1, sequence (Q13547 whole entry): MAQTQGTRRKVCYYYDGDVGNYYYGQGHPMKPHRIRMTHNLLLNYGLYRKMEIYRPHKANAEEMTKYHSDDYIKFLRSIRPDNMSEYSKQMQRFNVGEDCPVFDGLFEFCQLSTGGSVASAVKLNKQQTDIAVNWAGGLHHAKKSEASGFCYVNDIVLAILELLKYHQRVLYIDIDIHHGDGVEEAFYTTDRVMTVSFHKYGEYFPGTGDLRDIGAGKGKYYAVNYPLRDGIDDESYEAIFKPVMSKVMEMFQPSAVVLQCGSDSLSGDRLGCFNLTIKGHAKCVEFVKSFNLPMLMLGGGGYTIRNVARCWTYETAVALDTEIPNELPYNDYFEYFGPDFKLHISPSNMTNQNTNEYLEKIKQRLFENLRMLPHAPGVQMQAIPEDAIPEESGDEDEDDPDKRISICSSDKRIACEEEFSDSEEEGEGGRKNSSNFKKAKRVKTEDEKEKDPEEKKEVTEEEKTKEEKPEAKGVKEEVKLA
Histone deacetylase 2, sequence (Q92769 whole entry): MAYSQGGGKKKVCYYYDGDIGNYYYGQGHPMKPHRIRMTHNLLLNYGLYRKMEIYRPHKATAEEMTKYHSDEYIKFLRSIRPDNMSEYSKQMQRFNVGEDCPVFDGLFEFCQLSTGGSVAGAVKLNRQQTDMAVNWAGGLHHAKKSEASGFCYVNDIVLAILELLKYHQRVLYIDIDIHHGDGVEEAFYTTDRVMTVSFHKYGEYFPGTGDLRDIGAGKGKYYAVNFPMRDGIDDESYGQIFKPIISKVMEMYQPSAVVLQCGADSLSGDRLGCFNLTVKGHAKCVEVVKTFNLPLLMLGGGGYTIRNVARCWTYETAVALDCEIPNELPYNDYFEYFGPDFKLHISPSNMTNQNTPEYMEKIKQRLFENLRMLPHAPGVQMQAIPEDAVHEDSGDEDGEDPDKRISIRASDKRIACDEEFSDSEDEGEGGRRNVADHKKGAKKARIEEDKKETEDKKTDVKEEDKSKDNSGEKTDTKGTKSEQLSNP

Turning to `O=C(CCN1CCc2ccccc2C1c1ccc(-c2ccccc2)cc1)NO` (stereo not given), the pEC50 (in general, the negative decadic logarithm of the EC50, by convention in mol/L) was 6.12 with SH-SY5Y [1] and 5.24 in the test on IMR-5. For the same compound, the inhibition result with SH-SY5Y [2] and in the test with SH-SY5Y [5] was “inactive” throughout. The pIC50 – broadly, the IC50 on a negative log10 scale, so that one unit is a factor of ten – was 4.42 in [3], 5.14 at Histone deacetylase 1, 4.33 at Histone deacetylase 2 and 7.26 at Histone deacetylase 8. In test [4], the inhibition – broadly, how much of the control response was suppressed – came out at 39%. Besides, in the test filed under Homo sapiens, the Ratio IC50 stood at 135.
